Data: ChEMBL document CHEMBL4266004, “Series of Alkynyl-Substituted Thienopyrimidines as Inhibitors of Protozoan Parasite Proliferation” (ACS Med Chem Lett, 2018)

Key:
[1] = test system: Trypanosoma brucei brucei; experiment: Antitrypanosomal activity against Trypanosoma brucei brucei 427 at 5 uM after 48 hrs by presto blue dye based fluorescence assay relative to control; format: functional
In short: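 Single-concentration screen of bloodstream T. brucei cultures at 5 μM, 5 × 10^4 cells/mL; percent proliferation inhibition recorded.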

[2] = Selectivity index, ratio of TC50 for human HepG2 cells to EC50 for Plasmodium falciparum D6 trophozoites; format: toxicity; conditions: read-out: Selectivity Index
In short: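 P. falciparum D6 screened in duplicate or quadruplicate. Selectivity = HepG2 TC50 / P. falciparum EC50.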

[3] = Cytotoxicity against human HepG2 cells; format: cell-based; conditions: read-out: TC50 (the source's name)
[4] = Cytotoxicity against mouse NIH/3T3 cells; format: cell-based, NIH3T3; conditions: read-out: TC50 (the source's name)
[5] = Selectivity index, ratio of TC50 for mouse NIH/3T3 cells to EC50 for Trypanosoma cruzi Tulahuen intracellular amastigote harboring beta-galactosidase; format: toxicity, cell-based; conditions: read-out: Selectivity Index
In short: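 NIH 3T3 cells, the host line for intracellular T. cruzi amastigote culture, tested for toxicity. Selectivity = NIH3T3 TC50 / T. cruzi EC50.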

[6] = Selectivity index, ratio of TC50 for human HepG2 cells to EC50 for Leishmania major intracellular amastigotes harboring luciferase infected in mouse RAW264.7 cells; format: toxicity, cell-based; conditions: read-out: Selectivity Index
In short: (§1)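 L. major amastigotes screened in duplicate or quadruplicate. Selectivity derived as HepG2 TC50 / L. major EC50.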

Trypanosoma cruzi = experiment: Antitrypanosomal activity against Trypanosoma cruzi Tulahuen intracellular amastigote harboring beta-galactosidase infected in mouse NIH/3T3 cells after 96 hrs by CPRG reagent based assay; format: functional, organism-based; conditions: NIH3T3, 96 h
Leishmania major = experiment: Antileishmanial activity against Leishmania major intracellular amastigotes harboring luciferase infected in mouse RAW264.7 cells after 96 hrs by luminescence assay; format: functional, organism-based; conditions: RAW264.7, 96 h; in short: as §1
Plasmodium falciparum = experiment: Antimalarial activity against Plasmodium falciparum D6 trophozoites after 72 hrs by SYBR Green I dye-based fluorescence assay; format: functional, organism-based; conditions: D6, 72 h
In short: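 P. falciparum D6 strain; compounds run in duplicate or quadruplicate; EC50 determined from dose-response.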

[7] = Selectivity index, ratio of TC50 for human HepG2 cells to EC50 for Trypanosoma brucei brucei 427; format: toxicity; conditions: read-out: Selectivity Index
[8] = test system: Trypanosoma brucei brucei; experiment: Antitrypanosomal activity against Trypanosoma brucei brucei 427 after 48 hrs by presto blue dye based fluorescence assay; format: functional, organism-based; conditions: Trypanosoma brucei, 427, 48 h

| Structure (SMILES) | Activity [1] [%] | selectivity ratio [2] | CC50 [3] [µM] | CC50 [4] [µM] | selectivity ratio [5] | selectivity ratio [6] | EC50 (Trypanosoma cruzi) [µM] | EC50 (Leishmania major) [µM] | EC50 (Plasmodium falciparum) [µM] | selectivity ratio [7] | EC50 [8] [nM] |
| --- | --- | --- | --- | --- | --- | --- | --- | --- | --- | --- | --- |
| Fc1cccc(COc2ccc(Nc3ncnc4cc(C#CCN5CCOCC5)sc34)cc2Cl)c1 | 16 | > 9.7 | > 29 | 4.7 | 1.4 | > 3.8 | 3.4 | 7.6 | 3 | – | – |
| Fc1cccc(COc2ccc(Nc3ncnc4ccc(-c5cccc(N6CCOCC6)c5)cc34)cc2Cl)c1 | – | – | > 35 | – | – | – | – | – | – | – | – |
| COCC#Cc1cc2ncnc(Nc3ccc(OCc4cccc(F)c4)c(Cl)c3)c2s1 | >75 | > 5.6 | > 33 | > 50 | > 1.6 | > 3.5 | 30.7 | 9.4 | 5.9 | > 9.7 | 3400 |
| O=C(Cn1ccnc1[N+](=O)[O-])NCc1ccccc1 [BENZNIDAZOLE] | – | – | – | – | – | – | 0.79 | – | – | – | – |
| CCCN(CC#Cc1cc2ncnc(Nc3ccc(OCc4cccc(F)c4)c(Cl)c3)c2s1)CCC | 1 | – | 26.5 | > 50 | – | 4.5 | > 50 | 6 | > 15 | – | – |
| CC(C)CC#Cc1cc2ncnc(Nc3ccc(OCc4cccc(F)c4)c(Cl)c3)c2s1 | 11 | – | > 32 | > 50 | – | – | > 50 | > 15 | > 15 | – | – |
| Fc1cccc(COc2ccc(Nc3ncnc4ccc(C#CCN5CCSCC5)cc34)cc2Cl)c1 | 19 | > 26 | > 29 | > 50 | > 20 | > 5.4 | 2.5 | 5.4 | 1.1 | – | – |
| Cc1ccc(C(=O)Nc2ccc(S(=O)(=O)O)c3cc(S(=O)(=O)O)cc(S(=O)(=O)O)c23)cc1NC(=O)c1cccc(NC(=O)Nc2cccc(C(=O)Nc3cc(C(=O)Nc4ccc(S(=O)(=O)O)c5cc(S(=O)(=O)O)cc(S(=O)(=O)O)c45)ccc3C)c2)c1 [SURAMIN] | – | – | – | – | – | – | – | – | – | – | 40 |
| Fc1cccc(COc2ccc(Nc3ncnc4ccc(C#CCN5CCOCC5)cc34)cc2Cl)c1 | 27 | > 5.1 | > 30 | 33 | 41 | > 5.5 | 0.8 | 5.5 | 5.9 | – | – |
| Fc1cccc(COc2ccc(Nc3ncnc4cc(C#Cc5ccc(C(F)(F)F)nc5)sc34)cc2Cl)c1 | 31 | – | > 5 | > 50 | – | – | > 50 | > 3 | > 3.6 | – | – |
| CC(C)(C)CC#Cc1cc2c(Nc3ccc(OCc4cccc(F)c4)c(Cl)c3)ncnc2s1 | 1 | > 5.6 | > 32 | > 50 | > 1.7 | – | 30 | > 15 | 5.7 | – | – |
| COCC#Cc1cc2c(Nc3ccc(OCc4cccc(F)c4)c(Cl)c3)ncnc2s1 | 18 | 3.2 | 9.5 | 1.7 | 1.1 | 1.3 | 1.5 | 7.3 | 3.02 | – | – |
| CC(C)(C)OC(=O)N1CCN(CC#Cc2cc3ncnc(Nc4ccc(OCc5cccc(F)c5)c(Cl)c4)c3s2)CC1 | 15 | > 19 | > 24 | 47 | 3.6 | > 3.5 | 13 | 6.9 | 1.5 | – | – |
| Fc1cccc(COc2ccc(Nc3ncnc4cc(C#CCN5CCNCC5)sc34)cc2Cl)c1 | 16 | > 15 | > 29 | > 50 | – | > 7.3 | > 50 | 4 | 1.9 | – | – |
| C[C@@H]1[C@H](O)[C@@H](C)/C=C/C=C/C=C/C=C/C=C/C=C/C=C/[C@H](O[C@@H]2O[C@H](C)[C@@H](O)[C@H](N)[C@@H]2O)C[C@@H]2O[C@](O)(C[C@@H](O)C[C@@H](O)[C@H](O)CC[C@@H](O)C[C@@H](O)CC(=O)O[C@H]1C)C[C@H](O)[C@H]2C(=O)O [AMPHOTERICIN B] | – | – | – | – | – | – | – | 0.035 | – | – | – |
| Fc1cccc(COc2ccc(Nc3ncnc4ccc(C#CC5CCCC5)cc34)cc2Cl)c1 | 2 | – | > 3 | > 50 | > 25 | – | 2 | > 2 | > 15 | – | – |

| Structure (SMILES) | Activity [1] [%] | selectivity ratio [2] | CC50 [3] [µM] | CC50 [4] [µM] | selectivity ratio [5] | selectivity ratio [6] | EC50 (Trypanosoma cruzi) [µM] | EC50 (Leishmania major) [µM] | EC50 (Plasmodium falciparum) [µM] | selectivity ratio [7] | EC50 [8] [nM] |
| --- | --- | --- | --- | --- | --- | --- | --- | --- | --- | --- | --- |
| CCOC(=O)CN(C)CC#Cc1ccc2ncnc(Nc3ccc(OCc4cccc(F)c4)c(Cl)c3)c2c1 | 23 | – | > 28 | > 50 | > 6.3 | – | 8 | > 15 | > 15 | – | – |
| CN(CC#Cc1cc2ncnc(Nc3ccc(OCc4cccc(F)c4)c(Cl)c3)c2s1)Cc1ccccc1 | 18 | – | > 27 | > 50 | – | – | > 50 | > 15 | > 15 | – | – |
| Fc1cccc(COc2ccc(Nc3ncnc4cc(C#Cc5ccccn5)sc34)cc2Cl)c1 | >75 | 12 | 24 | 27 | 2.3 | 63 | 12 | 0.38 | 2 | 18 | 1300 |
| Fc1cccc(COc2ccc(Nc3ncnc4cc(C#CCN5CCSCC5)sc34)cc2Cl)c1 | 12 | – | > 28 | > 50 | > 10 | > 4.8 | 5 | 5.9 | > 15 | – | – |
| CC(C)(C)OC(=O)N1CCC[C@H]1C#Cc1cc2ncnc(Nc3ccc(OCc4cccc(F)c4)c(Cl)c3)c2s1 | >75 | > 15 | > 26 | > 100 | – | > 16 | > 50 | 1.6 | 1.7 | > 22 | 1200 |
| Fc1cccc(COc2ccc(Nc3ncnc4cc(C#Cc5ncccc5F)sc34)cc2Cl)c1 | 19 | 27 | 30 | 47 | 2.5 | – | 19 | > 15 | 1.1 | – | – |
| Fc1cccc(COc2ccc(Nc3ncnc4cc(C#CC5CCCC5)sc34)cc2Cl)c1 | >75 | > 8.6 | > 31 | > 100 | – | – | > 50 | > 15 | 3.6 | > 41 | 760 |
| CN(C)CC#Cc1cc2ncnc(Nc3ccc(OCc4cccc(F)c4)c(Cl)c3)c2s1 | 52 | – | > 32 | > 50 | > 6 | > 13 | 8.2 | 2.5 | > 15 | – | – |
| CCOC(=O)CN(C)CC#Cc1cc2c(Nc3ccc(OCc4cccc(F)c4)c(Cl)c3)ncnc2s1 | 53 | – | > 28 | > 50 | – | > 3.1 | > 50 | 9 | > 15 | – | – |
| CCN(CC)CCCC(C)Nc1ccnc2cc(Cl)ccc12 (centres undefined) [CHLOROQUINE] | – | – | – | – | – | – | – | – | 0.0089 | – | – |
| Fc1cccc(COc2ccc(Nc3ncnc4sc(C#CCN5CCOCC5)cc34)cc2Cl)c1 | 48 | > 9.7 | > 29 | – | – | > 4.5 | – | 6.5 | 3 | – | – |
| CN(CC#Cc1cc2c(Nc3ccc(OCc4cccc(F)c4)c(Cl)c3)ncnc2s1)Cc1ccccc1 | 0 | 4.6 | 21.6 | 2.5 | 1.3 | 2 | 1.9 | 11 | 4.8 | – | – |
| Fc1cccc(COc2ccc(Nc3ncnc4cc(C#Cc5cn6ccnc6cn5)sc34)cc2Cl)c1 | 33 | > 4.9 | > 28 | > 50 | – | – | > 50 | > 15 | 5.7 | – | – |
| CC(C)(C)CC#Cc1cc2ncnc(Nc3ccc(OCc4cccc(F)c4)c(Cl)c3)c2s1 | 31 | – | 29.3 | > 50 | – | – | > 50 | > 15 | > 15 | – | – |
| CCOC(=O)CN(C)CC#Cc1cc2ncnc(Nc3ccc(OCc4cccc(F)c4)c(Cl)c3)c2s1 | 27 | 7.1 | 27 | 52 | 5.4 | 5.9 | 9.6 | 4.6 | 3.8 | – | – |
